The text below walks through data of ChEMBL document CHEMBL6103596, “Design, Synthesis, and Biological Evaluation of BODIPY-Caged Resiquimod as a Dual-Acting Phototherapeutic” (J Med Chem, 2025).

Active and inactive are the calls of the source. No cut-off for these calls is given here.

Data set [1] can be described thus: Phototoxicity in human A549 cells assessed as cell viability at 10 uM under 530 ot 650nm 30 mW LED light irradiation and measured after 72 hrs by CCK-8 method relative to control. To be noted: A549, light or radiation study, read-out: Activity. Type of data set: functional. The method, boiled down: (§1)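 A549, HaCaT and HeLa cells seeded at 2 × 10^3 cells/well in phenol red-free DMEM with 10% FBS. After 24 h, medium replaced with 1% DMSO containing 10 μM compound. After 90 min, one plate kept dark and one exposed to 530 or 650 nm LED (30 mW) for 15 min. Plates incubated 72 h, then CCK-8 read at 450 nm. Viability taken relative to dark control. Triplicates (HaCaT six).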
For orientation: Tetrazolium assays rely on reduction of a dye to a coloured formazan, in cell work by metabolically active cells.

A short description of data set [2]: Photorelease activity of the compound in aqueous solution at 30 uM under dark condition by 1H NMR spectroscopy analysis. Type of data set: ADME. To be noted: buffer.
Data set [3] in a line: Dark toxicity in human HeLa cells assessed as cell viability at 10 uM under dark condition and measured after 72 hrs by CCK-8 method relative to control. The settings on record: read-out: Activity. The format is cell-based. The method in brief: as §1
The nature of data set [4]: Photorelease activity of the compound in aqueous solution at 30 uM under 647 nm 400mW LED light by 1H NMR spectroscopy analysis. The format is ADME. The settings on record: buffer, time 10-40 min.
A short description of data set [5]: Induction of hydroxyl radical assessed as DMPO-OH radical adduct formation under dark condition measured after 10 mins by ESR spectra analysis. Type of data set: functional. The method, boiled down:
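ESR spectra recorded with DMPO as spin trap to detect superoxide and/or hydroxyl radical adducts, before and after 10 min irradiation of compound.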

Data set [6] in a line: Dark toxicity in human HaCaT cells assessed as cell viability at 10 uM under dark condition and measured after 72 hrs by CCK-8 method relative to control. Type of data set: cell-based. The settings on record: read-out: Activity. The method, boiled down:
as §1

Data set [7] in a line: Thermal stability of compound in DMSO-d6 at 37.5 degree C measured after 2 days by 1H NMR spectroscopy analysis relative to control. The format is physicochemical. The settings on record: 48 h; time 2 day. The method in brief:
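Compound in DMSO-d6 followed by 1H NMR. Degradation taken from the intensity of three signals (one resiquimod, one BODIPY, and the linkage NH), each relative to the DMSO-d6 internal standard, and the three averaged.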

A short description of data set [8]: Photorelease activity of the compound in DMSO-d6 measured within 90 mins under 660nm 400mW LED light by 1H NMR spectroscopy analysis relative to control. The format is ADME. To be noted: 1.5 h.
A short description of data set [9]: Phototoxicity in human HaCaT cells assessed as cell viability at 10 uM under 530 ot 650nm 30 mW LED light irradiation and measured after 72 hrs by CCK-8 method relative to control. Type of data set: functional. The settings on record: light or radiation study, read-out: Activity. The method, boiled down: as §1
Data set [10] is described as follows: Photophysical property of the compound assessed as fluorescence quantum yield. Type of data set: physicochemical.
The nature of data set [11]: Dark toxicity in human A549 cells assessed as cell viability at 10 uM under dark condition and measured after 72 hrs by CCK-8 method relative to control. Type of data set: cell-based. The settings on record: read-out: Activity. The method in brief:
as §1

A short description of data set [12]: Upregulation of TNF-alpha mRNA expression in mouse RAW264.7 cells assessed as fold change at 100 nM preincubated with NAC followed by compound addition and measured after 30 mins under 650nm LED light irradiation by real-time PCR analysis. Type of data set: functional. To be noted: 0.5 h. The method in brief: (§2)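 RAW264.7 cells seeded at 0.3 million per 35 mm dish. Next day, pretreated with 10 mM N-acetyl-cysteine for 30 min, then given 100 nM compound and 650 nm LED light for 30 min. Total RNA taken 24 h later and reverse transcribed with random primers. SYBR real-time PCR run for 40 cycles (95/60/72 °C). Quantities calculated by the Ct method. Results given as fold change, means ± SD.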
A general note: In qPCR the cycle at which signal appears reflects the starting amount.

Data set [13] can be described thus: Upregulation of iNOS mRNA expression in mouse RAW264.7 cells assessed as fold change at 100 nM preincubated with NAC followed by compound addition and measured after 30 mins under 650nm LED light irradiation by real-time PCR analysis. The format is functional. The settings on record: 0.5 h. The method in brief:
as §2

Data set [14] has as its target T1, Toll-like receptor 7 (Homo sapiens) (UniProt Q9NYK1).
T1 sequence (whole entry): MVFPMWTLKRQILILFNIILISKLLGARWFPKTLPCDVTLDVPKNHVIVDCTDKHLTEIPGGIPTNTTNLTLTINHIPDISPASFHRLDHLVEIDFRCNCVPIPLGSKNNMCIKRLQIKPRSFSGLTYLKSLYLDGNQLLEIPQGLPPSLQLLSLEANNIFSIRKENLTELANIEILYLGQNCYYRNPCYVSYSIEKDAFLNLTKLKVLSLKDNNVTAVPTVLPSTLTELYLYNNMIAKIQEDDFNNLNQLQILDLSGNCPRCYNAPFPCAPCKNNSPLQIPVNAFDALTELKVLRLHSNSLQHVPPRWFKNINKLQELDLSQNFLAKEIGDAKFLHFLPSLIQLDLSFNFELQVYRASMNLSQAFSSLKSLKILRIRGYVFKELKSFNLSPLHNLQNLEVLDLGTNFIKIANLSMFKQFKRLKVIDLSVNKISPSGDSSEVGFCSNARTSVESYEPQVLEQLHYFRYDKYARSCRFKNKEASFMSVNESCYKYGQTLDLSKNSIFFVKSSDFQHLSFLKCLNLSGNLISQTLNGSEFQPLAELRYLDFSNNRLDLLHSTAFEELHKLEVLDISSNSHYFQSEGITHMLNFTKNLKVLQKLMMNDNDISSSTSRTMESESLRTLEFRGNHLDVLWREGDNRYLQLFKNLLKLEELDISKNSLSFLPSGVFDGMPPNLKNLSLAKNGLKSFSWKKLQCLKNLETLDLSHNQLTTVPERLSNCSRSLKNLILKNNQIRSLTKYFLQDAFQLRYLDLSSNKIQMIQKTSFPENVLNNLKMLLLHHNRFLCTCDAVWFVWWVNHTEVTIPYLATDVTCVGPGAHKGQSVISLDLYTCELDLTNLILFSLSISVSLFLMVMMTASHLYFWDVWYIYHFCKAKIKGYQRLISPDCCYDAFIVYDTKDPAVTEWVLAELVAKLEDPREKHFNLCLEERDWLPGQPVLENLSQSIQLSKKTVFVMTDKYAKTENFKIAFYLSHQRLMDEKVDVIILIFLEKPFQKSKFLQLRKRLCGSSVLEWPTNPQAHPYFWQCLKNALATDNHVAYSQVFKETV
In words: Activation of TLR7 in human AD293 cells assessed as IkappaB-alpha degradation at 10 uM preincubated with NAC followed by compound addition and measured after 30 mins by Western blot analysis. The format is cell-based. The method in brief:
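Stable TLR7-expressing AD293 line made by TLR7 plasmid transfection and hygromycin B selection (250 μg/mL, 10 days). Cells pretreated with N-acetyl-cysteine, then given 10 μM compound, with or without 30 min 650 nm red-light irradiation. Lysates run on 10% SDS-PAGE and blotted to PVDF. Total IκB probed (1:1000) with GAPDH loading control, ECL detection. Means of three experiments.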

Data set [15] is described as follows: Drug uptake in human AD293 cells assessed as increase in red fluorescence at 10 uM measured after 40 mins by fluorescence imaging based analysis. Type of data set: ADME, cell-based. To be noted: ad293, 40 min.
The next data set deals with AD293. As to the kind of experiment: Effect on morphological changes in human AD293 cells at 10 uM. The format is functional, cell-based. The method, boiled down:
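AD293 cells treated with 10 μM compound, followed by LED irradiation or kept unirradiated, then morphology examined by microscopy.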

`CCOCc1nc2c(NC(=O)OCC3=C4C(C)=CC(/C=C/c5ccc(OCCOCCOCCOC)cc5)=[N+]4[B-](C)(C)n4c(/C=C/c5ccc(OCCOCCOCCOC)cc5)cc(C)c43)nc3ccccc3c2n1CC(C)(C)O`: the results for the viability at 10 µM in data set [1] and in data set [9] were 55% and 41%, respectively. The Activity result in data set [2] is listed as “Not_active”; in data set [4] it was “Time-dependent-effect”; in data set [7] it was 11%; in [8] it was ~ 90%; in data set [10] it was 0.411. For the same compound, the viability at 72 h, 10 µM in data set [3] was found to be 4%; in [6], 2%; in data set [11], 2%. Further, the result (in data set [5]; in data set [14]; with AD293) was inactive. Moreover, the “fold change (FC)” value was around 2 in data set [12] and around 4 in data set [13]. The Drug uptake result in data set [15] is on record as “Active”.
